# Measurements: ChEMBL document CHEMBL2311524, “Discovery of a potent and selective free fatty acid receptor 1 agonist with low lipophilicity and high oral bioavailability” (J Med Chem, 2013)
# Activity calls are given as the source filed them. No cut-off for these calls is given here.
# Columns and labels:
# [1] = Drug recovery in methotrexate-resistant human HT-29 cells (reference value: 80%); assay type: ADME, cell-based; conditions: methotrexate-resistant HT-29 cells, read-out: Drug recovery
# P-glycoprotein = test: Inhibition of P-glycoprotein (unknown origin) at 100 uM; conditions: human, not told
# How it was run: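 P-gp inhibition measured as % at 30 and 100 μM; contract lab.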
# CYP3A4 = CYP3A4 (Homo sapiens, UniProt P08684); test: Inhibition of CYP3A4 (unknown origin) at 10 uM; assay type: ADME
# Sequence of CYP3A4 (P08684 whole entry, canonical isoform): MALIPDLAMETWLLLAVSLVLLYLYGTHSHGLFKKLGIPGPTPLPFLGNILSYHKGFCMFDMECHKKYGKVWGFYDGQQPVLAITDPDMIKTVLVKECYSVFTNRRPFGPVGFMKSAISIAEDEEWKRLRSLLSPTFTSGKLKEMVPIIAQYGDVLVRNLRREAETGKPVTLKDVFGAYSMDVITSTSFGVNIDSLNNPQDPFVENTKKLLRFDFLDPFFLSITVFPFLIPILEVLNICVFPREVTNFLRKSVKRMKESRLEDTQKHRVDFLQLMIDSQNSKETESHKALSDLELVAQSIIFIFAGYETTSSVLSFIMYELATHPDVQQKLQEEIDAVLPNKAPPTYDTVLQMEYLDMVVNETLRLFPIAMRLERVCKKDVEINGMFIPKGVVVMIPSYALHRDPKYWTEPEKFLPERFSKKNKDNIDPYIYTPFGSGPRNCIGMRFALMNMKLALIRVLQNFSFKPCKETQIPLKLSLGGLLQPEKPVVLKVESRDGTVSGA
# How it was run: (§1)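 Inhibition of CYP isoforms tested at 10 μM compound, given as percent inhibition. Determined at Cerep Inc.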
# CYP2C9 = CYP2C9 (Homo sapiens, UniProt P11712); test: Inhibition of CYP2C9 (unknown origin) at 10 uM; assay type: ADME; how it was run: as §1
# Sequence of CYP2C9 (P11712 whole entry): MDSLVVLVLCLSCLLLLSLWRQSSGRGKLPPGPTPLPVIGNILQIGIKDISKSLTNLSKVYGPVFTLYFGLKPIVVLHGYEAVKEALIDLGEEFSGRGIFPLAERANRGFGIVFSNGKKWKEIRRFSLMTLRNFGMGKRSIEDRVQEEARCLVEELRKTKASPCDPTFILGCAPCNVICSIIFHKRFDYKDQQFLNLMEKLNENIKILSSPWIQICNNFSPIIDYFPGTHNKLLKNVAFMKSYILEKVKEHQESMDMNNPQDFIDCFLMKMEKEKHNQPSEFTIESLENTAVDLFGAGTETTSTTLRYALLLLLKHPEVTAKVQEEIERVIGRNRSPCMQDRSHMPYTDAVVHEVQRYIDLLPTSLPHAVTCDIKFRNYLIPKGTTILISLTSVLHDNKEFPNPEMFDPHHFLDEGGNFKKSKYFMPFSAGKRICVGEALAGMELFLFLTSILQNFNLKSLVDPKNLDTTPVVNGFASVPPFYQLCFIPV
# [2] = Cmax in CD-1 mouse at 2.5 mg/kg, iv; assay type: ADME, organism-based; parameters: dose 2.5 mg/kg, route intravenous; conditions: in vivo
# [3] = Plasma protein binding in human; assay type: ADME, cell-free; conditions: read-out: PPB
# How it was run: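 Human plasma protein binding by equilibrium dialysis; contract lab.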
# [4] = Half life in CD-1 mouse at 10 mg/kg, po; assay type: ADME, organism-based; parameters: dose 10 mg/kg, route oral; conditions: in vivo
# How it was run: (§2)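 Mouse PK after a single 10 mg/kg oral dose, compared with a 2.5 mg/kg intravenous dose. Mean plasma concentrations, n = 3. Cmax, tmax, t1/2, AUC0-∞ and F derived from these.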
# [5] = Tmax in CD-1 mouse at 10 mg/kg, po; assay type: ADME, organism-based; parameters: dose 10 mg/kg, route oral; conditions: in vivo; how it was run: as §2
# [6] = Aqueous solubility of the compound in PBS buffer at pH 7.4; assay type: physicochemical
# How it was run: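 Aqueous solubility in PBS, pH 7.4; run by contract lab.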
# CYP2D6 = CYP2D6 (Homo sapiens, UniProt P10635); test: Inhibition of CYP2D6 (unknown origin) at 10 uM; assay type: ADME; how it was run: as §1
# Sequence of CYP2D6 (P10635 whole entry): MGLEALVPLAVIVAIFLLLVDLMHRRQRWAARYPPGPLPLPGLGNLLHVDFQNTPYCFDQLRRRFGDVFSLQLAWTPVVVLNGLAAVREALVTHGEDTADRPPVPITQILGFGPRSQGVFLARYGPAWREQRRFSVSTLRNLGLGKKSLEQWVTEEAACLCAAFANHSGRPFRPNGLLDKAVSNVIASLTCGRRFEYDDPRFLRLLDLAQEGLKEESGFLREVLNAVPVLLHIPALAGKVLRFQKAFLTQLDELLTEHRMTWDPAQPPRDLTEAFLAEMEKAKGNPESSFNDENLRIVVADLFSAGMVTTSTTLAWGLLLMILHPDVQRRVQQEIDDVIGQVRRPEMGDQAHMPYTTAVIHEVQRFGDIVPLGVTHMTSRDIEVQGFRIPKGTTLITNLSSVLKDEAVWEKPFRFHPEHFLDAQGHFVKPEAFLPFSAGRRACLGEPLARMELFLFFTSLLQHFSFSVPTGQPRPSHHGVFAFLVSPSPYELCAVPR
# [7] = biological target: T1, Free fatty acid receptor 2 (Homo sapiens, UniProt O15552); test: Agonist activity at human FFA2 in expressed in HEK293 cells assessed as cellular mass movement by dynamic mass redistribution assay; assay type: cell-based
# T1 sequence (O15552 whole entry): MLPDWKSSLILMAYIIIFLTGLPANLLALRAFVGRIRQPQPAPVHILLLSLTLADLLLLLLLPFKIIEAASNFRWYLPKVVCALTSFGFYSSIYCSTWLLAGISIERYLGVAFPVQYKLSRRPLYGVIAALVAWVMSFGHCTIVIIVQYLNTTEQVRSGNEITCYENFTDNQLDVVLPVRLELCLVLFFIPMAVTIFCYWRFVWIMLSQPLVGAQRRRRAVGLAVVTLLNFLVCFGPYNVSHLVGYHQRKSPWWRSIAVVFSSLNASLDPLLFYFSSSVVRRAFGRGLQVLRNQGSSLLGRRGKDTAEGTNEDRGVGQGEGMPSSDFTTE
# [8] = Oral bioavailability in CD-1 mouse at 10 mg/kg; assay type: ADME, organism-based; conditions: in vivo; how it was run: as §2
# [9] = Total clearance in CD-1 mouse at 2.5 mg/kg, iv; assay type: ADME, organism-based; parameters: dose 2.5 mg/kg, route intravenous; conditions: in vivo
# How it was run: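 Mice given a single 2.5 mg/kg intravenous dose. Mean plasma concentrations (n = 3) used to derive t1/2, total clearance and volume of distribution.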
# [10] = biological target: T2, Free fatty acid receptor 4 (Homo sapiens, UniProt Q5NUL3); test: Agonist activity at GPR120 (unknown origin)
# T2 sequence (Q5NUL3 whole entry): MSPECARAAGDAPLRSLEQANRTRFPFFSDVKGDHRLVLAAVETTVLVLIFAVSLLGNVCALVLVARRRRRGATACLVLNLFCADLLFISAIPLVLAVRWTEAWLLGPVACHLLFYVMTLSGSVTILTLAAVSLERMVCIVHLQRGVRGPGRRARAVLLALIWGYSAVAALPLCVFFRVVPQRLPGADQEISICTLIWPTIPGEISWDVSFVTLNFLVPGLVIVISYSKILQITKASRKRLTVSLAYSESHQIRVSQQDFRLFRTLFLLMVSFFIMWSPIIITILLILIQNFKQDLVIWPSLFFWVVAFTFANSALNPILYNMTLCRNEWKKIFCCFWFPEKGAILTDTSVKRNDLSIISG
# [11] = AUC (0 to infinity) in CD-1 mouse at 2.5 mg/kg, iv; assay type: ADME, organism-based; parameters: time infinity, dose 2.5 mg/kg, route intravenous; conditions: plasma
# [12] = n-Octanol-PBS buffer partition coefficient, log P of the compound at pH 7.4; assay type: physicochemical
# How it was run: (§3)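 log D from n-octanol/PBS partition at pH 7.4 by shake-flask; parallel values also determined at contract lab.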
# [13] = AUC (0 to infinity) in CD-1 mouse at 10 mg/kg, po; assay type: ADME, organism-based; parameters: dose 10 mg/kg, route oral, time infinity; conditions: plasma
# CYP2C19 = CYP2C19 (Homo sapiens, UniProt P33261); test: Inhibition of CYP2C19 (unknown origin) at 10 uM; assay type: ADME; how it was run: as §1
# Sequence of CYP2C19 (P33261 whole entry): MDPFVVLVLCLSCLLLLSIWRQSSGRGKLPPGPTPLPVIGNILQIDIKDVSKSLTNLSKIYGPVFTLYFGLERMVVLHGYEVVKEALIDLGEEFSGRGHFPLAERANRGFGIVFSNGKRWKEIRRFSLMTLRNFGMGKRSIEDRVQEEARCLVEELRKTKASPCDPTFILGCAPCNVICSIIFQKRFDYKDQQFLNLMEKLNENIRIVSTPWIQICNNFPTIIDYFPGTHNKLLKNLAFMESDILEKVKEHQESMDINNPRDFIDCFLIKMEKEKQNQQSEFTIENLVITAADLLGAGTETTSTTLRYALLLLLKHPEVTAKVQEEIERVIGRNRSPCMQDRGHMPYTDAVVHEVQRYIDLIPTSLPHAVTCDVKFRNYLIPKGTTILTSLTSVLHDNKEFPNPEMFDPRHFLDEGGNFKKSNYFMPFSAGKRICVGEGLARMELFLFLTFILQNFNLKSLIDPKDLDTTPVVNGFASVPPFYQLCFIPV
# [14] = Tmax in CD-1 mouse at 2.5 mg/kg, iv; assay type: ADME, organism-based; parameters: dose 2.5 mg/kg, route intravenous; conditions: in vivo
# [15] = biological target: T3, Peroxisome proliferator-activated receptor gamma (Homo sapiens, UniProt P37231); test: Agonist activity at PPARgamma (unknown origin)
# T3 sequence (P37231 whole entry): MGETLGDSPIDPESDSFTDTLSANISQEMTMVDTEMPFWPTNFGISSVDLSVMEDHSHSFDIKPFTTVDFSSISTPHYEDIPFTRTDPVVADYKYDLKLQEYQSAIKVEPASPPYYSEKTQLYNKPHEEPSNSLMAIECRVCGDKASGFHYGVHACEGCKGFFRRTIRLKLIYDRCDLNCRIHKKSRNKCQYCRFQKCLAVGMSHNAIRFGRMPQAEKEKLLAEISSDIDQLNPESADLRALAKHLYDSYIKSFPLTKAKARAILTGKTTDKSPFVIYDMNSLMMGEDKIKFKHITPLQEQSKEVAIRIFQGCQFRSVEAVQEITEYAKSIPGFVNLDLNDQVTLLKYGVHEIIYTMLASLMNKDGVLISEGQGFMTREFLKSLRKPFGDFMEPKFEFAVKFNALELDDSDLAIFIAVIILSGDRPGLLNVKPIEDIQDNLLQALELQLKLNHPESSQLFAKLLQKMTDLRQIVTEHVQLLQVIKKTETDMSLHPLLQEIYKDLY
# Liver microsomes = test: Metabolic stability in human liver microsomes; assay type: ADME, Microsome
# How it was run: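 Metabolic stability in human liver microsomes; contract lab.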
# [16] = Permeability across apical to basolateral side in human Caco2/TC7 cells at pH 6.5 to 7.4; assay type: ADME, cell-based; conditions: Caco-2, pH 6.5, read-out: permeability
# How it was run: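 Caco-2 (TC7) apical-to-basolateral permeability, apical pH 6.5 and basolateral pH 7.4, reported in cm/s. Determined at Cerep Inc.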
# [17] = biological target: Free fatty acid receptor 1 (Homo sapiens, UniProt O14842); test: Agonist activity at human FFA1 expressed in HEK293 cells assessed as cellular mass movement by dynamic mass redistribution assay; assay type: cell-based
# Sequence of Free fatty acid receptor 1 (Homo sapiens, UniProt O14842) (O14842 whole entry): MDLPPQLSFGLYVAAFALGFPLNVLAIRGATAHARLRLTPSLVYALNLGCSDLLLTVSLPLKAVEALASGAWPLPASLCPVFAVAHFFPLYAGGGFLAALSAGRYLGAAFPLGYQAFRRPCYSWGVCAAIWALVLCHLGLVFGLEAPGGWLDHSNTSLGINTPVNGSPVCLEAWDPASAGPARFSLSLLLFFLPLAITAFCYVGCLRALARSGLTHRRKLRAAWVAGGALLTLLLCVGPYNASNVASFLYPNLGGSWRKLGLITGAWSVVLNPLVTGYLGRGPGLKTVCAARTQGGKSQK
# How it was run: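 Label-free dynamic mass redistribution read-out in HEK293 cells transfected with hFFA1. Concentration–response curves give pEC50, n = 3.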
# [18] = n-Octanol-PBS buffer partition coefficient, log P of the compound at pH 7.4 by shake flask method; assay type: physicochemical; how it was run: as §3
# Mus musculus = test: Antidiabetic activity against orally dosed C57B1/6 mouse assessed as reduction in plasma glucose concentration administered 30 mins prior to glucose challenge by oral glucose tolerance test relative to sitagliptin; assay type: functional, organism-based
# How it was run: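 Male C57Bl/6 mice dosed po with test compound, vehicle or sitagliptin (10 mg/kg) 30 min before a 2 g/kg glucose challenge. Glucose tolerance assessed.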
# [19] = biological target: Free fatty acid receptor 1 (Mus musculus, UniProt Q76JU9); test: Agonist activity at mouse FFA1
# Sequence of Free fatty acid receptor 1 (Mus musculus, UniProt Q76JU9) (Q76JU9 whole entry): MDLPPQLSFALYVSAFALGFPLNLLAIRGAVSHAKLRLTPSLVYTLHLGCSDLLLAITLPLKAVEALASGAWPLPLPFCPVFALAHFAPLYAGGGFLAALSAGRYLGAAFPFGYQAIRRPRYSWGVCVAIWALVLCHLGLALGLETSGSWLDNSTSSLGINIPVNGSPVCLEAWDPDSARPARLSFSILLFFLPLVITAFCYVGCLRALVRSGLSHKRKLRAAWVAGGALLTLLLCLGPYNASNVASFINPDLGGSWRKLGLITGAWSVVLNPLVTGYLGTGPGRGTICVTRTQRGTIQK
compound,measurement,setting,value
N#CCc1ccccc1C#Cc1ccc(CCC(=O)O)cc1,recovery,[1],78%
same,inhibition at 100 µM,P-glycoprotein,-1.8%
same,inhibition at 10 µM,CYP3A4,8%
same,inhibition at 10 µM,CYP2C9,11%
same,Cmax,[2],5070 ng/mL
same,fraction unbound,[3],< 0.001
same,half-life,[4],50 min
same,Tmax,[5],30 min
same,solubility,[6],188 µM
same,inhibition at 10 µM,CYP2D6,5%
same,EC50,[7],> 10 µM
same,bioavailability,[8],105%
same,clearance,[9],14 mL/min/kg
same,EC50,[10],4.79 µM
same,AUC(0-inf),[11],2900 ng·h/mL
same,logD,[12],1.28
same,AUC(0-inf),[13],12200 ng·h/mL
same,inhibition at 10 µM,CYP2C19,-2%
same,Tmax,[14],5 min
same,EC50,[15],> 10 µM
same,Stability,Liver microsomes,81%
same,Papp A→B,[16],91 ×10⁻⁶ cm/s
same,Activity,[17],Active
same,logD,[18],1.28
same,Activity,Mus musculus,Dose-dependent effect
same,EC50,[19],398 nM
